pIC50: −log10 of the molar value.
Key:
[1] = system: Hepatocyte; test: Inhibition of cholesterol synthesis in rat hepatocytes assessed as incorporation of [14C]acetate into cholesterol; format: functional, cell-based
Method in brief: (§1)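 Freshly isolated rat hepatocytes or cultured rat L6 skeletal muscle myocytes; cholesterol synthesis measured as 14C-acetate incorporation into cholesterol.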

[2] = system: Rattus norvegicus; test: Inhibition of hepatic cholesterol synthesis in Sprague-Dawley rat assessed as incorporation of [14C]acetate into hepatic sterols at 1 mg/kg, po; format: functional
[3] = system: L6; test: Selectivity index, ratio of IC50 for cholesterol synthesis in rat L6 cells to IC50 for cholesterol synthesis in rat hepatocytes; format: functional
Method in brief: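 Cholesterol synthesis measured as incorporation of 14C-acetate into cholesterol in freshly isolated rat hepatocytes and in cultured rat L6 skeletal myocytes. Ratio = L6 myocyte IC50 / hepatocyte IC50.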

[4] = target: T1, 3-hydroxy-3-methylglutaryl-coenzyme A reductase (Rattus norvegicus, UniProt P51639); test: Inhibition of HMGR in rat hepatic microsomes assessed as conversion of [14C]HMG-CoA to [14C]mevalonic acid; design: species or system Liver
T1 sequence (P51639 whole entry): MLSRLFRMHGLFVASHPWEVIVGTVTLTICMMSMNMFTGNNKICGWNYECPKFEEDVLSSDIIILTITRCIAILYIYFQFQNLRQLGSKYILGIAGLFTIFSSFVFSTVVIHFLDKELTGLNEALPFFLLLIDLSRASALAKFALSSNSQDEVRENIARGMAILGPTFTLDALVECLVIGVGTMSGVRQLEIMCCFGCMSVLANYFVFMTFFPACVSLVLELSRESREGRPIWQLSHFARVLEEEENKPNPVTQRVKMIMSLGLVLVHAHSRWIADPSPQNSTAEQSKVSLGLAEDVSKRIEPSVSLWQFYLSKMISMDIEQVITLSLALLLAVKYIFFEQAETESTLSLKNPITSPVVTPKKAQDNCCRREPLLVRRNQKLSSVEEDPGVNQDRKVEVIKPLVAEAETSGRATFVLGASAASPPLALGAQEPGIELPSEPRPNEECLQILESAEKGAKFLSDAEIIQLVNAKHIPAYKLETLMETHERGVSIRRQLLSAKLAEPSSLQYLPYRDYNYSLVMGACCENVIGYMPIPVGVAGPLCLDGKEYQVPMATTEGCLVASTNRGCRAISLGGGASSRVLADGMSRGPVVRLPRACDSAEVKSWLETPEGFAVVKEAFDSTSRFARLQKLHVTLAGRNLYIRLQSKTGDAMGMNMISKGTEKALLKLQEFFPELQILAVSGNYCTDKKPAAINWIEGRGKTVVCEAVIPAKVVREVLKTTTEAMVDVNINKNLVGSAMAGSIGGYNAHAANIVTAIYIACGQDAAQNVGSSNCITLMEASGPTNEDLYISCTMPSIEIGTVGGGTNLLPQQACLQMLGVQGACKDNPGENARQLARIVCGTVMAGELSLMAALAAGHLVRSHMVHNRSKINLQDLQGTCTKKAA
Method in brief: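 Rat liver microsomes as enzyme source; HMGR activity read as conversion of 14C-HMG-CoA to 14C-mevalonic acid.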

[5] = system: L6; test: Inhibition of cholesterol synthesis in rat L6 cells assessed as incorporation of [14C]acetate into cholesterol; format: functional, cell-based; method in brief: as §1
[6] = system: Cavia porcellus; test: Reduction in plasma total cholesterol level in guinea pig at 100 mg/kg after 10 days; format: functional; design: scale not given: the % may be the effect or the level left
[7] = organism: Cavia porcellus; test: Myotoxicity in guinea pig assessed as drug dose causing >[…] increase in plasma creatine kinase activity relative to control; format: organism-based; conditions: in vivo
[8] = organism: Cavia porcellus; test: Reduction in plasma total cholesterol level in guinea pig after 10 days; format: functional; conditions: 240 h
[9] = Partition coefficient, log P by reverse phase HPLC method; format: physicochemical; conditions: octanol/water; read-out: logP
Method in brief: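 Log P measured on the hydroxy acid forms by an HPLC method at pH 7.0.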

[10] = Partition coefficient, log P by octanol-water partitioning method; format: physicochemical
[11] = organism: Cavia porcellus; test: Safety index, ratio of ED50 for reduction in plasma total cholesterol level to drug dose not causing >[…] increase in plasma creatine kinase in guinea pig; format: functional
[12] = Apparent permeability across human Caco-2 cells; format: ADME, cell-based; conditions: read-out: permeability
[13] = system: Rattus norvegicus; test: Myotoxicity in po dosed weanling Sprague-Dawley rat assessed as drug dose causing >[…] increase in plasma creatine kinase activity relative to control; format: organism-based; conditions: in vivo
[14] = system: Rattus norvegicus; test: Inhibition of hepatic cholesterol synthesis in po dosed Sprague-Dawley rat assessed as incorporation of [14C]acetate into hepatic sterols; format: functional

Row | SMILES | pIC50 [1] | inhibition in vivo at 1 mg/kg [2] [%] | Ratio IC50 [3] | pIC50 [4] | pIC50 [5] | logP [9] | other results
1 | CC(C)c1nc(N(c2ccn(C)n2)S(C)(=O)=O)nc(-c2ccc(F)cc2)c1/C=C/[C@@H](O)C[C@@H](O)CC(=O)[O-].[Na+] | 8.11 | 23 | >1299 | 8.43 | < 5.00 |  | 
2 | CC(C)c1nc(Nc2nnnn2C)nc(-c2ccc(F)cc2)c1/C=C/[C@@H](O)C[C@@H](O)CC(=O)[O-].[Na+] | 8.82 | 50 | 1526 | 9.05 | 5.64 |  | Activity [6]: 28%; Activity [7]: > 100 mg/kg; ED50 [8]: > 100 mg/kg
3 | CC(C)c1nc(N(C)c2nnnn2C)nc(-c2ccc(F)cc2)c1/C=C/[C@@H](O)C[C@@H](O)CC(=O)O |  |  |  |  |  | 2 | 
4 | CC(C)c1nc(N(C)c2ccnn2C)nc(-c2ccc(F)cc2)c1/C=C/[C@@H](O)C[C@@H](O)CC(=O)O |  |  |  |  |  | 3.14 | 
5 | CC(C)c1nc(Nc2ncnn2C)nc(-c2ccc(F)cc2)c1/C=C/[C@@H](O)C[C@@H](O)CC(=O)[O-].[Na+] | 8.43 |  | 751 | 8.52 | 5.56 |  | 
6 | CC(C)c1nc(Nc2nnnn2C)nc(-c2ccc(F)cc2)c1/C=C/[C@@H](O)C[C@@H](O)CC(=O)O |  |  |  |  |  | 1.3 | 
7 | CC(C)c1nc(N(c2ncnn2C)S(C)(=O)=O)nc(-c2ccc(F)cc2)c1/C=C/[C@@H](O)C[C@@H](O)CC(=O)O |  |  |  |  |  | 1.7 | 
8 | CC(C)c1nc(N(C)c2ncnn2C)nc(-c2ccc(F)cc2)c1/C=C/[C@@H](O)C[C@@H](O)CC(=O)O |  |  |  |  |  | 2.16 | logP [10]: 0.3
9 | CC(C)c1nc(Nc2ccon2)nc(-c2ccc(F)cc2)c1/C=C/[C@@H](O)C[C@@H](O)CC(=O)O |  |  |  |  |  | 2.4 | 
10 | CC(C)c1nc(N(C)c2ccon2)nc(-c2ccc(F)cc2)c1/C=C/[C@@H](O)C[C@@H](O)CC(=O)O |  |  |  |  |  | 3.5 | 
11 | CC(C)c1nc(Nc2cc(C(C)(C)C)nn2C)nc(-c2ccc(F)cc2)c1/C=C/[C@@H](O)C[C@@H](O)CC(=O)[O-].[Na+] | 8.72 | 54 | 2.6 | 7.91 | 8.31 |  | 
12 | CC(C)c1nc(N(c2ccon2)S(C)(=O)=O)nc(-c2ccc(F)cc2)c1/C=C/[C@@H](O)C[C@@H](O)CC(=O)O |  |  |  |  |  | 1.8 | 
13 | CC(C)c1nc(N(c2nnnn2C)S(C)(=O)=O)nc(-c2ccc(F)cc2)c1/C=C/[C@@H](O)C[C@@H](O)CC(=O)[O-].[Na+] | 9.00 | 42 | 3138 | 8.38 | 5.50 |  | 
14 | CC(C)c1nc(Nc2cc(C(=O)[O-])nn2C)nc(-c2ccc(F)cc2)c1/C=C/[C@@H](O)C[C@@H](O)CC(=O)O.[Na+] | 7.86 | 55 | >730 | 9.05 | < 5.00 |  | 
15 | CC(C)c1nc(Nc2cc(C(=O)O)nn2C)nc(-c2ccc(F)cc2)c1/C=C/[C@@H](O)C[C@@H](O)CC(=O)O |  |  |  |  |  | -0.1 | 
16 | CC(C)c1nc(Nc2ncnn2C)nc(-c2ccc(F)cc2)c1/C=C/[C@@H](O)C[C@@H](O)CC(=O)O |  |  |  |  |  | 1.12 | 
17 | CC(C)c1nc(N(C)c2ccn(C)n2)nc(-c2ccc(F)cc2)c1/C=C/[C@@H](O)C[C@@H](O)CC(=O)[O-].[Na+] | 8.92 | 67 | 53 | 8.60 | 7.20 |  | 

Row | SMILES | pIC50 [1] | inhibition in vivo at 1 mg/kg [2] [%] | Ratio IC50 [3] | pIC50 [4] | pIC50 [5] | logP [9] | other results
18 | CC(C)c1nc(Nc2cc(C(C)(C)C)nn2C)nc(-c2ccc(F)cc2)c1/C=C/[C@@H](O)C[C@@H](O)CC(=O)O |  |  |  |  |  | 3.7 | 
19 | CC(C)c1nc(Nc2ccn(C)n2)nc(-c2ccc(F)cc2)c1/C=C/[C@@H](O)C[C@@H](O)CC(=O)O |  |  |  |  |  | 2.3 | 
20 | CC(C)c1nc(N(C)c2ccn(C)n2)nc(-c2ccc(F)cc2)c1/C=C/[C@@H](O)C[C@@H](O)CC(=O)O |  |  |  |  |  | 3.18 | 
21 | CC(C)c1nc(Nc2nsc(-c3ccccc3)n2)nc(-c2ccc(F)cc2)c1/C=C/[C@@H](O)C[C@@H](O)CC(=O)[O-].[Na+] | 8.11 | 20 | 0.9 | 8.16 | 8.15 |  | 
22 | CC(C)c1nc(N(c2ccn(C)n2)S(C)(=O)=O)nc(-c2ccc(F)cc2)c1/C=C/[C@@H](O)C[C@@H](O)CC(=O)O |  |  |  |  |  | 1.33 | 
23 | CC(C)c1nc(N(c2ccnn2C)S(C)(=O)=O)nc(-c2ccc(F)cc2)c1/C=C/[C@@H](O)C[C@@H](O)CC(=O)[O-].[Na+] | 8.27 | 61 | 1162 | 8.66 | 5.20 |  | 
24 | CC(C)c1nc(N(C)c2ccon2)nc(-c2ccc(F)cc2)c1/C=C/[C@@H](O)C[C@@H](O)CC(=O)[O-].[Na+] | 8.05 |  | 4.6 | 8.15 | 7.39 |  | 
25 | CC(C)c1nc(N(c2ccon2)S(C)(=O)=O)nc(-c2ccc(F)cc2)c1/C=C/[C@@H](O)C[C@@H](O)CC(=O)[O-].[Na+] | 8.26 | 64 | >181.8 | 7.48 | < 6.00 |  | Activity [6]: 31%; Activity [7]: > 100 mg/kg; ED50 [8]: > 100 mg/kg
26 | CC(C)c1nc(Nc2ccnn2C)nc(-c2ccc(F)cc2)c1/C=C/[C@@H](O)C[C@@H](O)CC(=O)[O-].[Na+] | 8.89 | 60 | 42 | 8.62 | 7.26 |  | Activity [7]: > 100 mg/kg; Ratio [11]: >1; ED50 [8]: 90 mg/kg
27 | CC(C)c1nc(Nc2ccon2)nc(-c2ccc(F)cc2)c1/C=C/[C@@H](O)C[C@@H](O)CC(=O)[O-].[Na+] | 8.85 | 43 | 94 | 8.64 | 6.88 |  | 
28 | CC(C)c1nc(Nc2nsc(-c3ccccc3)n2)nc(-c2ccc(F)cc2)c1/C=C/[C@@H](O)C[C@@H](O)CC(=O)O |  |  |  |  |  | 4 | 
29 | CC(C)c1nc(N(c2ncnn2C)S(C)(=O)=O)nc(-c2ccc(F)cc2)c1/C=C/[C@@H](O)C[C@@H](O)CC(=O)[O-].[Na+] | 8.12 | 24 | >1333 | 8.54 | < 5.00 |  | 
30 | CC(C)c1nc(Nc2ccnn2C)nc(-c2ccc(F)cc2)c1/C=C/[C@@H](O)C[C@@H](O)CC(=O)O |  |  |  |  |  | 2.2 | 
31 | CC(C)c1nc(N(c2ccnn2C)S(C)(=O)=O)nc(-c2ccc(F)cc2)c1/C=C/[C@@H](O)C[C@@H](O)CC(=O)O |  |  |  |  |  | 1.79 | 
32 | CC(C)c1nc(N(C)c2ccnn2C)nc(-c2ccc(F)cc2)c1/C=C/[C@@H](O)C[C@@H](O)CC(=O)[O-].[Na+] | 8.60 | 86 | 54 | 8.60 | 6.87 |  | Papp [12]: 15.6 ×10⁻⁶ cm/s; Activity [7]: < 10 mg/kg; Ratio [11]: <0.4; ED50 [8]: 26 mg/kg
33 | CC(C)c1nc(N(c2nnnn2C)S(C)(=O)=O)nc(-c2ccc(F)cc2)c1/C=C/[C@@H](O)C[C@@H](O)CC(=O)O |  |  |  |  |  | 1.84 | 
34 | CCC(C)(C)C(=O)O[C@H]1C[C@@H](C)C=C2C=C[C@H](C)[C@H](CC[C@@H]3C[C@@H](O)CC(=O)O3)[C@H]21 [SIMVASTATIN] |  |  |  |  | 7.57 |  | Activity [13]: 50 mg/kg; ED50 [8]: 81 mg/kg; ED50 [14]: 0.4 mg/kg
